RGS4 act: RGS4 potentiators or activators, primary screen, cell-based, HEK293 M3R inducible RGS4, calcium flux; actives 0.92% (n = 310,000); B-score at 10 µM; AID 463111, 2010; carbachol calcium flux Fluo4; active compounds read low;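 active = B-score of the integrated calcium signal more than 4 SD below the library mean, with starting fluorescence not abnormally high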;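 also: negative B-score means reduced calcium response which marks RGS4 activation or potentiation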
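Test system: HEK293 cells with stable M3R and inducible RGS4; also added: carbachol at ECmax as muscarinic agonist stimulus; schedule: dye loading 30 min 37 °C, buffer rest 30 min RT; technique: kinetic calcium fluorescence imaging with Fluo4-AM dye, 2 µM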
MrgX1 ag: agonists of human MrgX1 receptor, primary screen, HEK293 cells, Fluo-4 calcium flux | actives 0.44% (n = 310,000) | AID 588627, 2011 | B-score at 10 µM | Mas-related G-protein coupled receptor member X1 (Homo sapiens), Q96LB2 | Fluo-4 calcium fluorescence, agonist mode; active compounds read high;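 active = calcium response B-score plate-corrected fluorescence ratio at least 3 library SD, with starting fluorescence B-score inside 5 SD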
Target sequence (Q96LB2 whole entry, looked up): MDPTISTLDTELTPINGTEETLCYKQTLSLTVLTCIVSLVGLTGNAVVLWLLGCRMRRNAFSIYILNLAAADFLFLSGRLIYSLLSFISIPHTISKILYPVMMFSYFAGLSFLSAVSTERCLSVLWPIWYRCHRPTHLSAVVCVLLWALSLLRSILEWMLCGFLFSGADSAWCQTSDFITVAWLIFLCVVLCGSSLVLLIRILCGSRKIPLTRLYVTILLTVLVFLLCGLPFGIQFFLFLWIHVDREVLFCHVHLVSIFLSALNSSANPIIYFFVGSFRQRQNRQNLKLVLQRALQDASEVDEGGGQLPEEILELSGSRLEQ
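Material: MrgX1-expressing HEK293 cells / Dosing: compound as first of three additions / Incubation: overnight seeding, then 1 h dark dye loading / Signal: Fluo-4 NW calcium fluorescence / Evaluation: B-scored fluorescence response ratio / Benchmarks: positive and negative control wells on each plate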
MrgX1 antagonist: antagonists of human MrgX1 receptor, primary screen, HEK293 cells, Fluo-4 calcium flux; Mas-related G-protein coupled receptor member X1 (Homo sapiens), Q96LB2; BAM8-22 antagonism; active compounds read low; B-score at 10 µM; actives 1.3% (n = 310,000);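 active = calcium-response B-score plate-corrected more than 3 library SD below zero, starting fluorescence within 5 deviations, no agonist response on first addition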;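 also: peak minus trough fluorescence over baseline after final BAM8-22 challenge near maximal dose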
RGS4 inh: RGS4 inhibitors, primary screen, cell-based, HEK293 M3R inducible RGS4, calcium flux; Regulator of G-protein signaling 4 (Homo sapiens), P49798; Fluo-4 calcium flux; active compounds read high; triggered by carbachol at its EC20; B-score at 10 µM; actives 0.45% (n = 310,000);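 active = B-score, a plate-corrected calcium signal, over three deviations above library mean, with baseline fluorescence within five deviations of library mean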;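 also: RGS4 expression induced by doxycycline in cells with stable M3 receptor; B-score is computed from the integrated fluorescence ratio over baseline after carbachol; higher B-score means a larger calcium signal and so more RGS4 inhibition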
Target sequence (P49798 whole entry, looked up): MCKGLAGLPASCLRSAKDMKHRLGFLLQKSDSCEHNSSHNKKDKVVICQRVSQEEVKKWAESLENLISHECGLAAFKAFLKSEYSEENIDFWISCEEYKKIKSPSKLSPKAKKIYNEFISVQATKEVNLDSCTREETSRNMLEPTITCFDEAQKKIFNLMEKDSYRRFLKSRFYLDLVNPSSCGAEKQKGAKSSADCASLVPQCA
MrgX1 PAM: positive allosteric modulators of MrgX1, primary screen, HEK293 cells, Fluo-4 calcium flux; Mas-related G-protein coupled receptor member X1 (Homo sapiens), Q96LB2; FDSS; active compounds read high; B-score at 10 µM; actives 0.63% (n = 310,000); AID 588675, 2011;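 active = plate-corrected calcium response at least 3 library SD above typical, normal starting fluorescence, not activating the receptor alone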;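 also: compound read alongside a low EC10 to EC30 dose of BAM8-22 agonist; peak minus trough fluorescence over baseline measured at the second addition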
RGS4 inh valid: enhanced carbachol calcium response, M3R/RGS4 cells, RGS4 inhibitor project, cell-based, validation screen, HEK293 M3R/RGS4, calcium flux | shares compounds with RGS4 inh | carbachol calcium Fluo-4 fluorescence; carbachol added at its EC20; 0 = buffer wells, 100 = carbachol control | calcium response, % at 10 µM | actives 65% (n = 1,700) | AID 492999, 2010;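 active = duplicate-averaged calcium response above the buffer-only control mean plus 5 SD of those controls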;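 also: integrated fluorescence ratio F max minus min over baseline F0; higher response in RGS4-induced cells means RGS4 inhibition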
RGS4 uninduced: carbachol calcium response in non-induced M3R cells, confirmation, counter-screen for RGS4 inhibitor project, cell-based, HEK293 M3R. shares compounds with RGS4 inh. carbachol calcium Fluo-4; submaximal (EC20) carbachol stimulus; buffer wells 0%, carbachol control wells 100%. activity (percent), % at 10 µM. actives 20% (n = 1,900); call rule not given here;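 also: RGS4 induction absent so cells express M3R without RGS4; higher means more calcium signal and flags a non-specific hit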
M3R basal Ca ctr: second RGS4 inhibitor counter-screen in uninduced cells lacking carbachol | shares compounds with RGS4 inh | calcium response (agonist-mode artifact), % at 10 µM | AID 493001 | actives 22% (n = 1,900) | HEK293 M3R/RGS4 non-induced, Fluo-4 calcium, no carbachol; normalised: buffer wells 0%, carbachol wells 100%;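 active = duplicate-averaged calcium rise in uninduced cells above buffer wells' mean plus 5 SD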
An asterisk follows results filed as active; i = inactive; . = not tested or not shown. Only some compounds are listed: those with a hit (about 3.5% of all), similar ones and a draw of the others.

SMILES | RGS4 act | MrgX1 ag | MrgX1 antagonist | RGS4 inh | MrgX1 PAM | RGS4 inh valid | RGS4 uninduced | M3R basal Ca ctr
CC(C)Oc1ccccc1C1(c2ccccc2)NC(=O)NC1=O (stereo not drawn) | i | i | i | i | i | . | . | .
CN(c1ccccc1)S(=O)(=O)c1ccc(NC(=O)c2ccccc2)cc1 | i | i | i | i | i | . | . | .
COC(=O)/C(=C/c1c[nH]c2ccccc12)[N+](=O)[O-] | i | 34* | i | 21* | i | 18%* | 35%* | 20%*
Cc1ccccc1C(=O)Nc1ccc2c(c1)nc(CCNC(=O)c1ccco1)n2C | i | i | i | i | i | . | . | .
OC(CN1CCN(c2ccccn2)CC1)Cn1c2ccc(Cl)cc2c2cc(Cl)ccc21 (stereo not drawn) | i | i | i | i | i | . | . | .
COC(=O)Cc1[nH]nc2c1C1(C(=O)N(Cc3ccc(Cl)cc3)c3ccccc31)C(C#N)=C(N)O2 (stereo not drawn) | i | i | i | 5.1* | i | 6.5%* | i | i
CS(=O)(=O)c1ccc(C(=O)NCCN2C(=O)S/C(=C\c3cccnc3)C2=O)cc1[N+](=O)[O-] | i | i | i | 5.7* | i | 22%* | i | i
COc1ccc(C(=O)CCN2CCCCCC2)cc1 | i | 39* | i | 11* | i | i | i | 28%*
CC(=O)Nc1ccc(Nc2cc(C)nc3c(-c4ccc(Cl)cc4)c(C)nn23)cc1 | i | i | i | i | i | . | i | i
CCOC(=O)c1cc2occc2n1CC(=O)N1CCOCC1 | i | i | i | i | i | . | . | .
CCOC(=O)[C@@H]1[C@H]2COc3ccccc3[C@@H]2N2C(=O)N(c3ccc(F)cc3)C(=O)[C@]12C | i | i | i | i | i | i | i | i
O=C(N/C(=C/c1ccco1)C(=O)N1CCCCCC1)c1ccccc1 | i | i | i | i | i | . | . | .
Cc1cc(Cl)n2c(nc3cc(F)c(F)cc32)c1C#N | i | . | . | 7.5* | . | 13%* | i | 9.5%*
N#CC1=C(N)N=C(SCc2cccc3ccccc23)C(C(N)=O)C12CCCCC2 (stereo not drawn) | i | i | i | 5.9* | i | 16%* | i | i
CCCCC1=CC2=C(c3ccco3)C(=O)C(C)(OC(=O)c3ccc(OC)cc3)C(=O)C2=CN1c1ccccc1 (stereo not drawn) | i | i | i | i | i | . | i | i
CCCCOCCCNC(=O)C1CCCCC1 | . | i | i | . | i | . | . | .
CCC(=O)Nc1nc(-c2ccc3c(c2)CC(C)N3S(C)(=O)=O)cs1 (stereo not drawn) | i | i | i | i | i | . | . | .
O=C(Nc1cccc(N2C(=O)C=CC2=O)c1)c1cccs1 | i | 35* | i | 21* | i | 33%* | i | 48%*
Cc1ccc(C(=O)N/C(=C\c2ccccc2)C(=O)NCc2cccnc2)cc1 | i | i | i | i | i | i | i | i
c1ccc(CN2CCC(N3CCN(Cc4ccc5c(c4)OCO5)CC3)CC2)cc1 | i | i | i | i | i | . | . | .
COC(=O)CSc1[nH]c2ccccc2c1[N+](=O)[O-] | i | i | i | 16* | i | 44%* | i | i
C=CCN1C=C2C(=O)C(C)(OC(=O)c3ccc(OC)cc3)C(=O)C(c3ccco3)=C2C=C1CCCC (stereo not drawn) | i | i | i | i | i | i | i | i
COc1cc(C(=O)/C=C/c2cccnc2)ccc1O | i | i | i | 11* | i | 36%* | 46%* | i
CN(CC(=O)NC1CCCCCCC1)S(=O)(=O)c1cnc[nH]1 | i | i | i | i | i | . | . | .
O=C(CCN1CCN(C(=O)c2ccccc2)CC1)c1ccc(Br)cc1 | i | i | i | 6* | i | i | i | 10%*
SMILES | RGS4 act | MrgX1 ag | MrgX1 antagonist | RGS4 inh | MrgX1 PAM | RGS4 inh valid | RGS4 uninduced | M3R basal Ca ctr
COc1ccc(-c2csc(NC(C)c3nc4cc(Cl)c(Cl)cc4n3CCCO)n2)cc1 (stereo not drawn) | i | i | i | i | i | . | . | .
Nc1nc(Nc2ccccc2)nc(NCc2ccco2)c1[N+](=O)[O-] | i | i | i | i | i | i | i | i
CS(=O)(=O)N(CC(=O)N1CCN(c2ccccc2F)CC1)c1cccc(C(F)(F)F)c1 | i | i | i | i | i | . | . | .
COC(=O)c1cc(=O)n(Cc2ccco2)c(=Nc2ccc(F)cc2)s1 | i | i | i | 6.1* | i | 15%* | 44%* | i
CCOC(=O)[C@@H]1[C@H]2COc3ccccc3[C@H]2N2C(=O)N(c3cccc(Cl)c3)C(=O)[C@@]12C | i | i | i | 6.5* | i | 36%* | 32%* | i
COc1cccc(/C=C/C(=O)N2CCN(c3n[nH]c(=O)[nH]c3=O)CC2)c1OC | i | i | i | i | i | . | . | .
CC(CC(=O)Nc1ccc(S(=O)(=O)Nc2ncccn2)cc1)c1ccccc1 (stereo not drawn) | i | i | i | i | i | i | i | i
CC(C)(C)c1ccc(C(=O)N2CCC(C(=O)NC3CC3)CC2)cc1 | i | i | i | i | i | . | . | .
COc1ccc2c(c1)cc1n2CCN2CCCN=C12 | i | i | i | i | i | . | . | .
O=c1[nH]c(NNC(=S)NC2CCCCC2)nc2c1C1(CCCC1)Cc1ccccc1-2 | i | i | i | 12* | i | 7.5%* | i | i
N#CC1=C(N)Oc2c(O)cc3ccccc3c2C1c1ccsc1 (stereo not drawn) | i | i | i | 14* | i | 40%* | 33%* | i
COc1cc(/C=C2\C(=O)ON=C2c2ccc(Cl)cc2)ccc1O | i | 27* | i | i | i | . | i | 56%*

Assay outcomes from PubChem BioAssay.
